In publication PMC6023675 (Journal of molecular biology, 2018):

Assays:
E. coli 70S ribosomes = experiment: Competition binding assay with BODIPY-labeled erythromycin; details: ratio of KDapp versus CLM; listed as L-histidyl analogue
Method in brief: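 E. coli 70S ribosomes (25 nM) preincubated with BODIPY-erythromycin (4 nM) for 30 min at 25°C in 20 mM HEPES-KOH pH 7.5, 50 mM NH₄Cl, 10 mM Mg acetate, 0.05% Tween-20. Test compound was added at 0.1 μM to 1 mM, then incubated 2 h to equilibrium. Fluorescence polarization was read to give apparent KD by competition.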

[1] = system: ribosome translating synthetic ORF […]; experiment: Primer extension inhibition; format: biochemical; details: 100 μM antibiotic, with or without mupirocin 50 μM, ORF MFKAFKNIIRTRTL
[2] = system: cell-free translation of firefly luciferase in E. coli S30 cell extract; format: biochemical; details: 30 μM inhibitor
Method in brief: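 In vitro transcribed firefly luciferase mRNA (100 ng) was translated in E. coli S30 extract at 37°C for 30 min with test compound at 30 μM final. Luciferase activity was read with Steady-Glo substrate. Reactions were run in triplicate; error bars are confidence interval (α = 0.05).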

With `N[C@@H](Cc1c[nH]cn1)C(=O)N[C@H](CO)[C@H](O)c1ccc([N+](=O)[O-])cc1` [His-CAM (1)] the “Affinity for the ribosome relative to CLM (fold higher)” value (E. coli 70S ribosomes) was 10 fold.
In the case of `C=C[C@]1(C)C[C@@H](OC(=O)CS[C@@H]2C[C@H]3CC[C@@H](C2)N3C)[C@]2(C)[C@H](C)CC[C@]3(CCC(=O)[C@H]32)[C@@H](C)[C@@H]1O` [retapamulin (RET), retapamulin], the “Site of antibiotic-induced translation arrest (toe-printing)” value [1] is reported as “arrests the ribosome at the start codon”.
In the case of `O=C(N[C@H](CO)[C@H](O)c1ccc([N+](=O)[O-])cc1)C(Cl)Cl` [CLM, chloramphenicol], the “Inhibition of firefly luciferase synthesis (in words)” value [2] is reported as “near-complete inhibition”.
